Results as given in ChEMBL document CHEMBL1144429, “Computational strategies in discovering novel non-nucleoside inhibitors of HIV-1 RT” (J Med Chem, 2005).

What was measured:
MT4 [1] = assay: Ratio of CC50 to that of EC50; assay type: functional, Homo sapiens
In short: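 Selectivity index is calculated as CC50/EC50. Both values come from the parallel MT-4 assays: cell viability for CC50 and protection from HIV-1-induced cytopathic effect for EC50.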

MT4 [2] = assay: Concentration required to reduce HIV-1-induced cytopathic effect in MT-4 cells; assay type: functional, cell-based; conditions: Homo sapiens
In short: (§1)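 MT-4 cells infected with HIV-1. The read-out is protection against virus-induced cytopathic effect. EC50 is the concentration giving a 50% reduction of the cytopathic effect. Uninfected MT-4 cytotoxicity was run in parallel.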

MT4 [3] = assay: Cytotoxic concentration required to reduce MT-4 cell viability; assay type: functional; conditions: Homo sapiens
In short: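 Viability of MT-4 cells was measured with compound alone, in parallel with the HIV-1 cytopathic-effect assay. CC50 is the concentration reducing MT-4 cell viability by 50%.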

[4] = molecular target: Human immunodeficiency virus type 1 reverse transcriptase (Human immunodeficiency virus 1, UniProt Q72547); assay: Concentration required to inhibit in vitro RNA-dependent DNA polymerase activity of reverse transcriptase
In short: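 Recombinant HIV-1 RT. RNA-dependent DNA polymerase activity was measured in vitro. IC50 is the concentration inhibiting this polymerase activity by 50%.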

MT4 [5] = assay: Concentration required to reduce HIV-1-induced cytopathic effect in MT-4 cells; NA = not active; assay type: functional, cell-based, Homo sapiens; in short: as §1
MT4 [6] = assay: Compound was tested for inhibition of the cytopathic effects of HIV-1 (IIIB) in MT-4 cells; assay type: functional, cell-based; conditions: Homo sapiens
In short: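 HIV-1-induced cytopathic effect measured in MT-4 cell cultures. EC50 is the concentration reducing the cytopathic effect by 50%. Cytotoxicity in MT-4 cells was run in parallel.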

CCRF-CEM [7] = assay: Concentration required to protect CEM cells against Mutant E138K Strain; assay type: functional, cell-based; conditions: Homo sapiens
In short: (§2)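 CEM cell cultures were infected with mutant HIV-1 strains, each carrying a single NNRTI-resistance mutation in RT. EC50 is the concentration protecting CEM cells against HIV-induced cytopathogenicity by 50%.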

CCRF-CEM [8] = assay: Concentration required to protect CEM cells against Mutant K103N Strain; assay type: functional, cell-based; conditions: Homo sapiens; in short: as §2
CCRF-CEM [9] = assay: Concentration required to protect CEM cells against Mutant L100I Strain; assay type: functional, cell-based; conditions: Homo sapiens; in short: as §2
CCRF-CEM [10] = assay: Concentration required to protect CEM cells against Mutant Y181C Strain; assay type: functional, cell-based; conditions: Homo sapiens; in short: as §2
CCRF-CEM [11] = assay: Concentration required to protect CEM cells against Mutant Y188H Strain; assay type: functional, cell-based; conditions: Homo sapiens; in short: as §2

| Compound | Ratio (MT4 [1]) | EC50 (MT4 [2]) | CC50 (MT4 [3]) | IC50 [4] | EC50 (MT4 [5]) | EC50 (MT4 [6]) | EC50 (CCRF-CEM [7]) | EC50 (CCRF-CEM [8]) | EC50 (CCRF-CEM [9]) | EC50 (CCRF-CEM [10]) | EC50 (CCRF-CEM [11]) |
| --- | --- | --- | --- | --- | --- | --- | --- | --- | --- | --- | --- |
| Oc1nc2cc(Cl)ccc2n1Cc1c(F)cccc1F | >14 | 29.6 µM | > 424 µM | 60 µM |  |  |  |  |  |  |  |
| O=c1oc2ccc(Cl)cc2n1Cc1c(F)cccc1F | >91 | 3.72 µM | > 382 µM | 20 µM |  |  |  |  |  |  |  |
| CC(C)c1ccc(Cn2c(O)nc3ccc(Cl)cc32)cc1 | >147 | 2.83 µM | > 415 µM | 16.2 µM |  |  |  |  |  |  |  |
| Oc1nc2ccc(Cl)cc2n1Cc1c(Cl)cccc1Cl | 83 | 3.79 µM | 315 µM | 7.5 µM |  |  |  |  |  |  |  |
| Oc1nc2ccc(Cl)cc2n1Cc1cccc2ccccc12 | 57 | 0.87 µM | 50 µM | 12.7 µM |  |  |  |  |  |  |  |
| Oc1nc2ccc(Cl)cc2n1CC1CCCCC1 |  |  | 9.5 µM | 50 µM | Not Active |  |  |  |  |  |  |
| Oc1nc2ccc(Cl)cc2n1Cc1ccc2ccccc2c1 | >64 | 6.35 µM | > 405 µM | 5.2 µM |  |  |  |  |  |  |  |
| O=c1[nH]c2ccc(Cl)cc2n1Cc1c(F)cccc1F | >1766 | 0.24 µM | > 424 µM | 2.86 µM |  | 0.24 µM | 2.9 µM | > 20 µM | 2 µM | > 20 µM | > 20 µM |
| Fc1cccc(F)c1C1SCc2nc3ccccc3n21 (configuration not stated) [THIAZOLOBENZIMIDAZOLE] | 45 | 1.1 µM | 50 µM | 24.6 µM |  | 1.39 µM | 1.73 µM | 15.6 µM | 3.12 µM | 13.8 µM | 4.16 µM |
